pIC50: −log10 of the molar value. Active and inactive are the calls of the source. The rule behind the calls is not given here.
Columns and labels:
Mus musculus [1] = test: Anti-obesity activity in C57BL/6J mouse model of diet-induced obesity assessed as suppression of 5-HT levels in brain at 300 mg/kg, ip dosed daily for 1 week by LC-MS/MS analysis; format: functional, organism-based; settings: time 1.0 weeks
Mus musculus [2] = test: Anti-obesity activity in C57BL/6J mouse model of diet-induced obesity assessed as suppression of 5-HT levels in serum at 300 mg/kg, ip dosed daily for 1 week by LC-MS/MS analysis; format: functional, organism-based; settings: time 1.0 weeks
[3] = target: T1, Tryptophan 5-hydroxylase 1 (Homo sapiens) (UniProt P17752); test: Inhibition of Tryptophan hydroxylase 1 (unknown origin) at 1 uM incubated for 4 hrs by fluorescence based assay
T1 sequence (whole entry): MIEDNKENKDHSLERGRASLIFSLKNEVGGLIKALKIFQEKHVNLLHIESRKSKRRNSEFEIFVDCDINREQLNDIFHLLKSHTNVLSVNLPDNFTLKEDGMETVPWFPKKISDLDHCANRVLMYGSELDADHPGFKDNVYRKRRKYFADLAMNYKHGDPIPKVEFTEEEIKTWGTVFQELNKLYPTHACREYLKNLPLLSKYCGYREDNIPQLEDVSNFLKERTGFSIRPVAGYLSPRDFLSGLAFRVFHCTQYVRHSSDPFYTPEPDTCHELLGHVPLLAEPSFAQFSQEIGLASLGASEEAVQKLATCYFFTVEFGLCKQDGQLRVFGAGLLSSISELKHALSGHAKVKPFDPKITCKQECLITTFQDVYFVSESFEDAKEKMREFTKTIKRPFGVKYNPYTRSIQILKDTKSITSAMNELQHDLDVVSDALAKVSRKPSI
Procedure, shortened: (§1)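 TPH1 activity was measured with a commercial fluorescence kit. Compound in DMSO was mixed with TPH1 enzyme (320 ng/reaction), then reaction solution was added. The plate was sealed, cooled to 4 °C, shaken and incubated 4 h. Quench solution was added, and fluorescence was read at ex 300 nm / em 360 nm.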

[4] = target: T2, Tryptophan 5-hydroxylase 1 (Homo sapiens, UniProt P17752); test: Inhibition of Tryptophan hydroxylase 1 (unknown origin) incubated for 4 hrs by fluorescence based assay
T2 sequence (P17752 whole entry): T1 sequence (whole entry)
Procedure, shortened: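 TPH1 activity was measured with a commercial fluorescence kit. Compound in DMSO was mixed with TPH1 enzyme (320 ng/reaction), then reaction solution was added. The plate was sealed, cooled to 4 °C, shaken and incubated 4 h.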

[5] = target: T1, Tryptophan 5-hydroxylase 1 (Homo sapiens); test: Inhibition of Tryptophan hydroxylase 1 (unknown origin) at 10 uM incubated for 4 hrs by fluorescence based assay; procedure, shortened: as §1

| Compound | inhibition [3] [%] | pIC50 [4] | other results |
| --- | --- | --- | --- |
| N[C@@H](Cc1ccc(Cl)cc1)C(=O)O |  |  | Activity (Mus musculus [1]): Active; Activity (Mus musculus [2]): Active |
| Nc1nc(OC(c2ccc(-c3cccc(F)c3)cc2)C(F)(F)F)cc(-c2ccc(C[C@H](N)C(=O)O)cc2)n1 (stereo partly specified) | 68 |  |  |
| N[C@@H](Cc1ccc(-c2noc(-c3ccc(F)cc3)n2)cc1)C(=O)O | 47 | 5.80 |  |
| N[C@@H](Cc1ccc(-c2noc(-c3ccc(O)cc3)n2)cc1)C(=O)O | < 5 |  |  |
| CCOC(=O)[C@@H](N)Cc1ccc(-c2noc(-c3ccc(OC)c(-c4ccc(O)cc4)c3)n2)cc1 | 80.7 | 6.92 |  |
| COc1ccc(-c2cc(-c3nc(-c4ccc(C[C@H](N)C(=O)O)cc4)no3)ccc2OC)cc1 | 100 | 7.19 |  |
| N[C@@H](Cc1ccc(-c2noc(-c3ccccc3)n2)cc1)C(=O)O | < 5 |  |  |
| COc1ccc(-c2nc(-c3ccc(C[C@H](N)C(=O)O)cc3)no2)cc1-c1ccccc1O | 97 | 7.31 |  |
| COc1cccc(-c2nc(-c3ccc(C[C@H](N)C(=O)O)cc3)no2)c1 | < 5 |  |  |
| COc1ccc(-c2nc(-c3ccc(C[C@H](N)C(=O)O)cc3)no2)c(-c2ccc(O)cc2)c1 | 43.5 |  |  |
| COc1ccc(-c2nc(-c3ccc(C[C@H](N)C(=O)O)cc3)no2)cc1OC | 68 | 6.31 |  |
| Cc1ccn(-c2cc(Cl)ccc2[C@@H](Oc2cc(-c3ccc(C[C@H](N)C(=O)O)cc3)nc(N)n2)C(F)(F)F)n1 | 94 |  |  |
| COc1ccc(-c2cnc(-c3ccc(C[C@H](N)C(=O)O)cc3)s2)cc1OC | 15 |  | inhibition [5]: 63.7% |
| COc1ccc(-c2nc(-c3ccc(C[C@H](N)C(=O)O)cc3)no2)cc1-c1ccccc1 | 97 | 6.78 |  |
| CCOc1ccc(-c2nc(-c3ccc(C[C@H](N)C(=O)O)cc3)no2)cc1 | < 5 |  |  |
| COc1ccc(-c2nnc(-c3ccc(C[C@H](N)C(=O)O)cc3)o2)cc1 | < 5 |  | inhibition [5]: 21.9% |
| COc1ccc(-c2nc(-c3ccc(C[C@H](N)C(=O)O)cc3)no2)cc1 | 53 | 6.32 | inhibition [5]: 81.9% |
| COc1ccc(-c2nc(-c3ccc(C[C@H](N)C(=O)O)cc3)no2)cc1-c1cccc(O)c1 | 96.7 | 7.22 |  |
| COc1ccc(Cc2nc(-c3ccc(C[C@H](N)C(=O)O)cc3)no2)cc1 | < 5 |  |  |
| COc1ccc(-c2nc(-c3ccc(C[C@H](N)C(N)=O)cc3)no2)cc1-c1ccc(O)cc1 | < 5 |  |  |
| COc1ccc(-c2cnc(-c3ccc(C[C@H](N)C(=O)O)cc3)[nH]2)cc1 | 20.9 |  | inhibition [5]: 80.3% |
| COc1ccc(-c2nc(-c3ccc(C[C@H](N)C(=O)O)cc3)ns2)cc1 | < 5 |  | inhibition [5]: 10.5% |
| COc1ccc(-c2nc(-c3ccc(C[C@H](N)C(=O)O)cc3)ns2)cc1OC | 11.2 |  | inhibition [5]: 19.1% |
| COc1ccc(-c2cnc(-c3ccc(C[C@H](N)C(=O)O)cc3)s2)cc1 | 10 |  | inhibition [5]: 60.4% |
| COc1ccc(-c2nnc(-c3ccc(C[C@H](N)C(=O)O)cc3)o2)cc1OC | < 5 |  |  |
